Results from ChEMBL document CHEMBL4024793, “Development of Stem-Cell-Mobilizing Agents Targeting CXCR4 Receptor for Peripheral Blood Stem Cell Transplantation and Beyond” (J Med Chem, 2018).

Key:
[1] = Acute toxicity in sc dosed C57BL/6 mouse assessed as maximum tolerated dose by measuring mortality; type: organism-based; settings: in vivo
Summary of the method: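 Male C57BL/6 or ICR mice (n = 3/group) dosed subcutaneously with escalating doses, low to high; MTD taken as highest dose giving zero mortality (0/3).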

[2] = molecular target: C-C chemokine receptor type 6 (Homo sapiens) (UniProt P51684); assay: Antagonist activity at human CCR6 expressed in CHOK1 cells assessed as inhibition of CCL20-induced cAMP accumulation at 10 uM preincubated for 30 mins followed agonist addition measured after 30 to 60 mins; type: functional, cell-based
Sequence of C-C chemokine receptor type 6 (Homo sapiens) (P51684 whole entry): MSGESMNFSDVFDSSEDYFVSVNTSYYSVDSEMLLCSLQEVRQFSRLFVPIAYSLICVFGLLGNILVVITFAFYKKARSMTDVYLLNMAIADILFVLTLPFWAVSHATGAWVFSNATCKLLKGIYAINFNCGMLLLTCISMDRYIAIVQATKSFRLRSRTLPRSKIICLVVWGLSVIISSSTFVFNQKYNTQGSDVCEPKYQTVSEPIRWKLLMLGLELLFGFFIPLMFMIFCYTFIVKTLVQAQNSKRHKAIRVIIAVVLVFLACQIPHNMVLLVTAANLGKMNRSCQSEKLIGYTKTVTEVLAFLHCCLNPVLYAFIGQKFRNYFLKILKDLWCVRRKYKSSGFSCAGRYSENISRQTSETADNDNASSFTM
Summary of the method: (§1)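 GPCR cAMP assay with a single test concentration of 10 μM; result expressed as percentage inhibition for each chemokine receptor.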

[3] = molecular target: C-C chemokine receptor type 7 (Homo sapiens) (UniProt P32248); assay: Antagonist activity at human CCR7 expressed in CHOK1 cells assessed as inhibition of CCL19-induced cAMP accumulation at 10 uM preincubated for 30 mins followed agonist addition measured after 30 to 60 mins; type: functional, cell-based; summary of the method: as §1
Sequence of C-C chemokine receptor type 7 (Homo sapiens) (P32248 whole entry): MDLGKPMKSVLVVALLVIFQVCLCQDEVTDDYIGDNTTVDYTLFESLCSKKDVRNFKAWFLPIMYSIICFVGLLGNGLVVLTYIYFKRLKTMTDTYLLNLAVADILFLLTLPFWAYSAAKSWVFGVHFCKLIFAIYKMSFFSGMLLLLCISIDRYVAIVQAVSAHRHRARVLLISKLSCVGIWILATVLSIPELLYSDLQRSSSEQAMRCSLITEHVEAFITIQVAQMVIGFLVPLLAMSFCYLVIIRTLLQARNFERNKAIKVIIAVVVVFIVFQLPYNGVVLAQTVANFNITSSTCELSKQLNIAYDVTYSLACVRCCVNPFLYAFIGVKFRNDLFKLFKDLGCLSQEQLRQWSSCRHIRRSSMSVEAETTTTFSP

[4] = molecular target: Chemokine XC receptor 1 (Homo sapiens) (UniProt P46094); assay: Antagonist activity at human XCR1 expressed in CHOK1 cells assessed as inhibition of lymphotactin-induced cAMP accumulation at 10 uM preincubated for 30 mins followed agonist addition measured after 30 to 60 mins; type: functional, cell-based; summary of the method: as §1
Sequence of Chemokine XC receptor 1 (Homo sapiens) (P46094 whole entry): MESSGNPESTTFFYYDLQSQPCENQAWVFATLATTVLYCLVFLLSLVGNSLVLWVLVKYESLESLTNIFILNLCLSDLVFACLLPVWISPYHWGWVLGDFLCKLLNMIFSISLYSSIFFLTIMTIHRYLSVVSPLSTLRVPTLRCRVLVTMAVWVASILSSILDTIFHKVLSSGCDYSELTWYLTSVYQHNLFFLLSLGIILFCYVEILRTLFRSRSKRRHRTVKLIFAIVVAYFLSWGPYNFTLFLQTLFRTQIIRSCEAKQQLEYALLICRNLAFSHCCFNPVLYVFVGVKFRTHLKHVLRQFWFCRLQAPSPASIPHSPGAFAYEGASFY

[5] = molecular target: C-X-C chemokine receptor type 3 (Homo sapiens) (UniProt P49682); assay: Antagonist activity at human CXCR3 expressed in CHOK1 cells assessed as inhibition of CXCL11-induced cAMP accumulation at 10 uM preincubated for 30 mins followed agonist addition measured after 30 to 60 mins; type: functional, cell-based; summary of the method: as §1
Sequence of C-X-C chemokine receptor type 3 (Homo sapiens) (P49682 whole entry): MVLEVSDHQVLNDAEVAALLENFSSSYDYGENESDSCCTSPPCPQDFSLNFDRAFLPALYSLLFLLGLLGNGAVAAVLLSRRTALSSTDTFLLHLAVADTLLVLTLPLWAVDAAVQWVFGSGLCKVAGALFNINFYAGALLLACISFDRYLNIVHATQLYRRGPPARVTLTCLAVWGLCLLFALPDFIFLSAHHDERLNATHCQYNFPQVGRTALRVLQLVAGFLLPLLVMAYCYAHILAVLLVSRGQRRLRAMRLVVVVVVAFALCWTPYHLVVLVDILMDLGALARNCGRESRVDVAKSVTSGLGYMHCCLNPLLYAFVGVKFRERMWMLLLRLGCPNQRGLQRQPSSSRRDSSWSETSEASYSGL

[6] = molecular target: C-X-C chemokine receptor type 4 (Homo sapiens, UniProt P61073); assay: Antagonist activity at human CXCR4 expressed in CHOK1 cells assessed as inhibition of SDF1a-induced cAMP accumulation at 10 uM preincubated for 30 mins followed agonist addition measured after 30 to 60 mins; type: functional, cell-based; summary of the method: as §1
Sequence of C-X-C chemokine receptor type 4 (P61073 whole entry): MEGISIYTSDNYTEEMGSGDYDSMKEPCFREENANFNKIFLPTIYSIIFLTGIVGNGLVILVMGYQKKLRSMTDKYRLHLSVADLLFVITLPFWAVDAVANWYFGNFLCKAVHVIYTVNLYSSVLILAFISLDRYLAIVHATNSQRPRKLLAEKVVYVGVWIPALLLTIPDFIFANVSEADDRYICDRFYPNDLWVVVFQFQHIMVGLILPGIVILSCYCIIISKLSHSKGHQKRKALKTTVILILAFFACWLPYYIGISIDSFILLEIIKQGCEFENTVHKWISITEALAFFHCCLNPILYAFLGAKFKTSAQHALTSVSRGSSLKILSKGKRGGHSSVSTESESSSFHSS

[7] = molecular target: C-X-C chemokine receptor type 5 (Homo sapiens) (UniProt P32302); assay: Antagonist activity at human CXCR5 expressed in CHOK1 cells assessed as inhibition of CXCL13-induced cAMP accumulation at 10 uM preincubated for 30 mins followed agonist addition measured after 30 to 60 mins; type: functional, cell-based; summary of the method: as §1
Sequence of C-X-C chemokine receptor type 5 (Homo sapiens) (P32302 whole entry): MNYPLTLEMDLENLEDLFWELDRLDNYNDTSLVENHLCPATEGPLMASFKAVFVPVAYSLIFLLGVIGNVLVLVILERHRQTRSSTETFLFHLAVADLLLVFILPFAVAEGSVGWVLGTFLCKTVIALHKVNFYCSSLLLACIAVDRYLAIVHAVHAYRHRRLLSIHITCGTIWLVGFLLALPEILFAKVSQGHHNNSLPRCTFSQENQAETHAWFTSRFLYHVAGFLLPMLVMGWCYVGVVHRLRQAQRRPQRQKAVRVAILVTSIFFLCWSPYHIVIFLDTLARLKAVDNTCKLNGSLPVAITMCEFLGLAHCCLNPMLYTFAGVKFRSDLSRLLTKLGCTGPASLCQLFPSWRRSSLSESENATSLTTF

[8] = Cytotoxicity against human Detroit 551 cells; type: cell-based
[9] = AUC (0 to 4 hrs) in C57BL/6 mouse at 6 mg/kg, sc measured up to 4 hrs post dose by LC-MS/MS analysis; type: ADME, organism-based; design: dose 6 mg/kg, time < 4 hr, route subcutaneous; settings: in vivo
Summary of the method: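 Male C57BL/6 mice (23.4–25.4 g), quarantined one week, non-fasted, n = 3; single SC dose of 6 mg/kg in 100% saline. Blood taken by cardiac puncture at 0, 0.03, 0.08, 0.25, 1, 1.5, 2 and 4 h and stored at -80 °C. Plasma analysed by LC–MS/MS; parameters from non-compartmental analysis; mean ± SD.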

Mus musculus [10] = assay: Therapeutic ratio of MTD for sc dosed C57BL/6 mouse to MED for hematopoietic stem cell mobilization in sc dosed C57BL/6 mouse
Summary of the method: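 MTD: C57BL/6 or ICR male mice dosed SC from low to high, n = 3 per group; MTD is the highest dose with zero mortality (0/3). MED: lowest SC dose raising blood CXCR4⁺ cells at 2 h, by flow cytometry, in the escalating-dose study. Ratio calculated as MTD/MED.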

Mus musculus [11] = assay: Induction of hematopoietic stem cell mobilization in C57BL/6 mouse assessed as induction of movement of HSCs and EPCs into peripheral circulation at 35 mg/kg, sc measured after 2 hrs by flow cytometric analysis relative to control; type: functional
Mus musculus [12] = assay: Induction of hematopoietic stem cell mobilization in C57BL/6 mouse assessed as increase in CFU-GM colonies from PBMC at 35 mg/kg, sc administered on day 5 post 100 ug/kg/day G-CSF addition for 4 days measured after 2 hrs post compound dose by colony forming assay relative to AMD3100; type: functional
Summary of the method: (§2)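 Male C57BL/6 mice given G-CSF 100 µg/kg SC daily for 4 days. On day 5, G-CSF was co-injected SC with compound. Heparinized blood taken 2 h later; PBMCs isolated and cultured in methylcellulose medium for 10–14 days. CFU-GM colonies (aggregates of ≥50 cells) counted under an inverted microscope. Mean ± SEM, 8–12 mice per group, t test.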

Cytochrome P450 1A2 = Cytochrome P450 1A2 (Homo sapiens, UniProt P05177); assay: Inhibition of human liver microsomal CYP1A2; type: ADME
Sequence of Cytochrome P450 1A2 (P05177 whole entry): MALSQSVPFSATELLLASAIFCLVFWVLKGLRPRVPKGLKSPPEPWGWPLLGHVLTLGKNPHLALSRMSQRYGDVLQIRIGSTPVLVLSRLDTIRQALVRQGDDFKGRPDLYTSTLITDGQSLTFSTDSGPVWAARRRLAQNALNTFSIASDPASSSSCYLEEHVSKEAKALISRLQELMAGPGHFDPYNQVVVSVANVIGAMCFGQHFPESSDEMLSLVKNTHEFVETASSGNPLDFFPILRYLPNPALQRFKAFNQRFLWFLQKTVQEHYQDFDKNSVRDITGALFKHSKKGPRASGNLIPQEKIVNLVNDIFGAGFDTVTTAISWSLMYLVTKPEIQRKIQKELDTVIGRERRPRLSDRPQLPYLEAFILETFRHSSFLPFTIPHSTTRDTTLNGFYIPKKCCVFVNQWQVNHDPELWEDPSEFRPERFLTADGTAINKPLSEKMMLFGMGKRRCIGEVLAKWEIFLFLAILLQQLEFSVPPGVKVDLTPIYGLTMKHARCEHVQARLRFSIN

Cytochrome P450 2C9 = Cytochrome P450 2C9 (Homo sapiens, UniProt P11712); assay: Inhibition of human liver microsomal CYP2C9; type: ADME
Sequence of Cytochrome P450 2C9 (P11712 whole entry): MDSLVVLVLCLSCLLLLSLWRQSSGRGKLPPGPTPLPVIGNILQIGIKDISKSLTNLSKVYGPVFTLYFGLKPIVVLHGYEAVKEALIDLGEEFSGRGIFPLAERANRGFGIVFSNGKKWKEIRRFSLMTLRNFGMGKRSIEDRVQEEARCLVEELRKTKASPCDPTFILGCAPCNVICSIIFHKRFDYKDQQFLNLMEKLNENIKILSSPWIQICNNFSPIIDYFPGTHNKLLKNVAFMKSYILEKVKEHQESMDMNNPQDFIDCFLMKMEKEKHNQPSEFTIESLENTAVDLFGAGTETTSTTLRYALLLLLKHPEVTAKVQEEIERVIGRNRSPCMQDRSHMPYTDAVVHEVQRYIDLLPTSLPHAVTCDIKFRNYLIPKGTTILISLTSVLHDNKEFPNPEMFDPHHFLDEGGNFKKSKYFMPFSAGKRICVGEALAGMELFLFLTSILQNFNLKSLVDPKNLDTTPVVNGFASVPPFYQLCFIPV

Cytochrome P450 2C19 = Cytochrome P450 2C19 (Homo sapiens, UniProt P33261); assay: Inhibition of human liver microsomal CYP2C19; type: ADME
Sequence of Cytochrome P450 2C19 (P33261 whole entry): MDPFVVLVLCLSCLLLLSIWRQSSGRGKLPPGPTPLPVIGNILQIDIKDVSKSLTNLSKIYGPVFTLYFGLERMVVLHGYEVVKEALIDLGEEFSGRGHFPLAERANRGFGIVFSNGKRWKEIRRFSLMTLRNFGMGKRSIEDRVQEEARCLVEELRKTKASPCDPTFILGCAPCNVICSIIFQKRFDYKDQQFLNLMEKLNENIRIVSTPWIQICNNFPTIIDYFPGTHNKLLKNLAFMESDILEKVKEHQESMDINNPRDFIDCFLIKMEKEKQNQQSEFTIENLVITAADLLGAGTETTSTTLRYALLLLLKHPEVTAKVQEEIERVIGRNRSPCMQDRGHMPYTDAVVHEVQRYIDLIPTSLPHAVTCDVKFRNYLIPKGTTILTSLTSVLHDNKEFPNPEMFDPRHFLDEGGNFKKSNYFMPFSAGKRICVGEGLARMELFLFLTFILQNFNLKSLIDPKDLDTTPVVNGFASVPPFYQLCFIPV

Cytochrome P450 2D6 = Cytochrome P450 2D6 (Homo sapiens, UniProt P10635); assay: Inhibition of human liver microsomal CYP2D6; type: ADME
Sequence of Cytochrome P450 2D6 (P10635 whole entry): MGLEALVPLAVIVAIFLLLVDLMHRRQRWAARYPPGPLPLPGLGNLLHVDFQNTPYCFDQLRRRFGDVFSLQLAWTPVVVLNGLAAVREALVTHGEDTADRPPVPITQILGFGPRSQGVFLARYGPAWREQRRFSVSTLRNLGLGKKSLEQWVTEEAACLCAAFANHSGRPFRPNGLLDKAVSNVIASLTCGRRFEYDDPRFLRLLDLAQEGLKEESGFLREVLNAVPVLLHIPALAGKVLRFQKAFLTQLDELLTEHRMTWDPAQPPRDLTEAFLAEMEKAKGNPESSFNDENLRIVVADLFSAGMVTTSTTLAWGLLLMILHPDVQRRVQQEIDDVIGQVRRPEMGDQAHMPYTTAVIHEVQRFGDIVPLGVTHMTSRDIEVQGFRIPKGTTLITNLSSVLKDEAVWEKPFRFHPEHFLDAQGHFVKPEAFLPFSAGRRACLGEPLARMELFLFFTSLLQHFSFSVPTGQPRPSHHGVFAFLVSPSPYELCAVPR

Mus musculus [13] = assay: In vivo antagonist activity at CXCR4 in C57BL/6 mouse assessed as induction of lymphocytes molization at 35 mg/kg, sc measured after 2 hrs relative to AMD3100; type: functional; design: scale not given: the % may be the effect or the level left
Summary of the method: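 C57BL/6 mice given a single SC injection at 6 or 35 mg/kg. Blood collected 2 h after dosing and analysed for total white blood cells, neutrophils, lymphocytes and monocytes.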

Mus musculus [14] = assay: In vivo antagonist activity at CXCR4 in C57BL/6 mouse assessed as induction of lymphocytes molization at 35 mg/kg, sc measured after 2 hrs relative to untreated control; type: functional
Rattus norvegicus [15] = assay: Toxicity in Sprague-Dawley rat assessed as effect on lung size at 50 mg/kg/day, sc administered for 14 days relative to control; type: organism-based; settings: in vivo, 336 h
Summary of the method: (§3)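 Non-GLP 14-day repeated-dose study in SD rats given 50 mg/kg/day SC. Major organs (liver, kidney, lung, heart) compared with vehicle for size, weight and colour. Blood analysed for hematological and biochemical parameters.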

Rattus norvegicus [16] = assay: Hepatotoxicity in Sprague-Dawley rat assessed as effect on liver weight at 50 mg/kg/day, sc administered for 14 days relative to control; type: toxicity, organism-based; settings: in vivo, 336 h; summary of the method: as §3
Rattus norvegicus [17] = assay: Renal toxicity in Sprague-Dawley rat assessed as effect on kidney weight at 50 mg/kg/day, sc administered for 14 days relative to control; type: organism-based; settings: in vivo, 336 h; summary of the method: as §3
Rattus norvegicus [18] = assay: Toxicity in Sprague-Dawley rat assessed as effect on lung weight at 50 mg/kg/day, sc administered for 14 days relative to control; type: organism-based; settings: in vivo, 336 h; summary of the method: as §3
Mus musculus [19] = assay: Induction of hematopoietic stem cell mobilization in C57BL/6 mouse assessed as increase in CFU-GM colonies from PBMC at 6 mg/kg, sc administered on day 5 post 100 ug/kg/day G-CSF addition for 4 days measured after 2 hrs post compound dose by colony forming assay relative to G-CSF alone; type: functional; summary of the method: as §2
Rattus norvegicus [20] = assay: Toxicity in Sprague-Dawley rat assessed as effect on hematology parameters at 50 mg/kg/day, sc administered for 14 days relative to control; type: organism-based; settings: in vivo, 336 h; summary of the method: as §3
Rattus norvegicus [21] = assay: Toxicity in Sprague-Dawley rat assessed as effect on biochemistry parameters at 50 mg/kg/day, sc administered for 14 days relative to control; type: organism-based; settings: in vivo, 336 h; summary of the method: as §3
Rattus norvegicus [22] = assay: Renal toxicity in Sprague-Dawley rat assessed as effect on kidney histology parameters up to 100 mg/kg/day, sc after 24 hrs by H and E staining based microscopy; type: organism-based; settings: in vivo
Summary of the method: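 Acute kidney histology study in SD rats at doses up to 100 mg/kg. Renal tissue compared with controls by photomicrographs.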

SMILES: Cc1cc(NC2CCN(C(=O)CCNCC(=O)O)CC2)nc(NCc2cn(CCCNCCCNC3CCCCC3)nn2)n1
- MTD [1]: 75 mg/kg
- Efficacy [2]: -2.2%
- Efficacy [3]: -4.2%
- Efficacy [4]: -2.8%
- Efficacy [5]: -7.6%
- Efficacy [6]: 73.4%
- Efficacy [7]: -11%
- CC50 [8]: > 100 µM
- AUC(0-t) at 4 h [9]: 13500 ng·h/mL
- TI (Mus musculus [10]): 12.5
- fold change (FC) (Mus musculus [11]): 7
- fold change (FC) (Mus musculus [12]): 1.6
- IC50 (Cytochrome P450 1A2): > 100 µM
- IC50 (Cytochrome P450 2C9): > 100 µM
- IC50 (Cytochrome P450 2C19): > 100 µM
- IC50 (Cytochrome P450 2D6): > 100 µM
- Activity (Mus musculus [13]): 30 - 50%
- fold change (FC) (Mus musculus [14]): 2 - 4
- Activity (Rattus norvegicus [15]): Non-Toxic
- Activity (Rattus norvegicus [16]): Non-Toxic
- Activity (Rattus norvegicus [17]): Non-Toxic
- Activity (Rattus norvegicus [18]): Non-Toxic
- fold change (FC) (Mus musculus [19]): 5.3
- Activity (Rattus norvegicus [20]): Non-Toxic
- Activity (Rattus norvegicus [21]): Non-Toxic
- Activity (Rattus norvegicus [22]): Non-Toxic
